Experimental data: ChEMBL document CHEMBL5042534, “Fluconazole-COX Inhibitor Hybrids: A Dual-Acting Class of Antifungal Azoles” (2022)
Converted amounts (≈) assume the structure as drawn. The source made the active and inactive calls. The rule behind the calls is not given here.

Assays:
[1] = system: Candida albicans; assay: Antifungal activity against Candida albicans SN152 harbouring erg3delta delta/erg11delta delta assessed as […] fungal growth inhibition measured every 40 mins for 48 hrs by double dilution method; assay type: functional, organism-based; details: dose 1-64 µg/ml
In short: (§1)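 erg3ΔΔ/erg11ΔΔ C. albicans taken from 24 h, 30 °C YPAD-agar colonies, brought to 1×10^-3 OD600 in PBS, then diluted 1:100 in YPAD. Serial twofold drug dilutions from 64 to 1 µg/mL in YPAD. OD600 read every 40 min over 48 h at 30 °C against no-drug and medium-blank controls. Triplicate wells, two independent experiments.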

[2] = system: Candida albicans; assay: Antifungal activity against Candida albicans SN152 assessed as reduction in drug tolerance by measuring zone of inhibition at 25 ug incubated for 24 to 48 hrs by disk diffusion assay; assay type: functional, organism-based; details: dose 25.0 µg, time 24-48 hrs
In short: (§2)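 Plated onto casitone agar from 24 h, 30 °C YPAD-agar colonies suspended in PBS. Inoculum OD600 0.02 for C. albicans SN152, 0.025 for C. parapsilosis ATCC 22019 and C. tropicalis 660. Central 6-mm disk holding 25 µg drug. Plates incubated at 30 °C and imaged at 24 h (inhibition zone) and 48 h (tolerant colonies within the zone).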

[3] = system: Candida parapsilosis; assay: Antifungal activity against Candida parapsilosis ATCC 22019 assessed as reduction in drug tolerance by measuring zone of inhibition at 25 ug incubated for 24 to 48 hrs by disk diffusion assay; assay type: functional, organism-based; details: dose 25.0 µg, time 24-48 hrs; in short: as §2
[4] = system: Candida tropicalis; assay: Antifungal activity against Candida tropicalis 660 assessed as reduction in drug tolerance by measuring zone of inhibition at 25 ug incubated for 24 to 48 hrs by disk diffusion assay; assay type: functional, organism-based; details: dose 25.0 µg, time 24-48 hrs; in short: as §2
[5] = system: Candida albicans; assay: Antifungal activity against Candida albicans SN152 assessed as fungal growth inhibition incubated for 24 hrs by CLSI based broth double-dilution assay; assay type: functional
In short: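 Broth double-dilution per CLSI M27-A3 (minor modifications); colonies from YPAD agar (24 h, 30 °C) suspended in PBS to 1 × 10^-3 OD600 then diluted 1:100 into YPAD; serial twofold dilutions 64–0.003 μg/mL in YPAD; 24 h at 30 °C; OD600 read; MIC80 = lowest concentration reducing OD600 ≥80% versus no-drug wells; triplicate, two independent experiments.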

[6] = system: Candida albicans; assay: Antifungal activity against Candida albicans SN152 harbouring erg3delta delta/erg11delta delta assessed as fungal growth inhibition incubated for 24 hrs by CLSI based broth double-dilution assay; assay type: functional
In short: (§3)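 CLSI M27-A3 broth microdilution with modifications in YPAD. Cells from 24 h, 30 °C YPAD-agar colonies brought to 1×10^-3 OD600 in PBS, then diluted 1:100. Twofold dilutions from 64 to 0.003 µg/mL. After 24 h at 30 °C, MIC80 taken as the lowest concentration giving ≥80% OD600 reduction versus no-drug wells. Triplicate wells, two independent experiments.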

[7] = system: Candida parapsilosis; assay: Antifungal activity against Candida parapsilosis ATCC 22019 assessed as fungal growth inhibition incubated for 24 hrs by CLSI based broth double-dilution assay; assay type: functional; details: Lodderomyces parapsilosis; in short: as §3
[8] = system: Candida albicans; assay: Antifungal activity against Candida albicans SN152 harbouring erg3delta delta/erg11delta delta assessed as […] fungal growth inhibition at 64 ug/mL measured every 40 mins for 48 hrs by double dilution method; assay type: functional, organism-based; details: dose 64.0 µg/ml; in short: as §1
[9] = system: Candida albicans; assay: Antifungal activity against Candida albicans SN152 harbouring erg3delta delta/erg11delta delta assessed as […] fungal growth inhibition at 1 to 64 ug/mL measured every 40 mins for 48 hrs by double dilution method; assay type: functional, organism-based; details: dose 1-64 µg/ml; in short: as §1

Compound	Activity [1]	Activity [2]	Activity [3]	Activity [4]	MIC80 [5] [µg/mL]	MIC80 [6] [µg/mL]	MIC80 [7] [µg/mL]	Activity [8]	Activity [9]
CC(C(=O)O)c1ccc(-c2ccccc2)c(F)c1 (centres undefined)	Dose-Dependent Effect								
CC(C)Cc1ccc([C@H](C)C(=O)NC[C@](O)(Cn2cncn2)c2ccc(F)cc2F)cc1	Dose-Dependent Effect	Active	Active	Active	0.003 (≈ 0.00678 µM)	64 (≈ 145 µM)			
C[C@H](C(=O)NC[C@](O)(Cn1cncn1)c1ccc(F)cc1F)c1ccc(-c2ccccc2)c(F)c1	Dose-Dependent Effect	Active	Active	Active	0.007 (≈ 0.0146 µM)	64 (≈ 133 µM)	0.5 (≈ 1.04 µM)		
C[C@@H](c1ncncc1F)[C@](O)(Cn1cncn1)c1ccc(F)cc1F [VORICONAZOLE]		inactive	inactive	Active			0.015 (≈ 0.0429 µM)	Active	
CC(C)Cc1ccc(C(C)C(=O)O)cc1 (centres undefined)	Dose-Dependent Effect								
OC(Cn1cncn1)(Cn1cncn1)c1ccc(F)cc1F		inactive	inactive	Active					inactive
